Source: ChEMBL document CHEMBL4007405 (J Med Chem, 2017)
pIC50: −log10 of the molar value. Active and inactive are the calls of the source. The calls are words filed in the database; no cut-off is given here. Positions of bridges follow the written chain, without caps; N, C: chain ends. Residues, ends and D or L forms follow the SMILES beside them.

Tests used:
[1] = target: T1, Lethal factor (Bacillus anthracis) (UniProt P15917); experiment: (§1) Inhibition of Bacillus anthracis lethal factor protease preincubated for 30 mins prior to addition of substrate containing fluorescent proteins CyPet and YPet measured every 2 mins for 3 hrs by FRET assay
T1 sequence (whole entry): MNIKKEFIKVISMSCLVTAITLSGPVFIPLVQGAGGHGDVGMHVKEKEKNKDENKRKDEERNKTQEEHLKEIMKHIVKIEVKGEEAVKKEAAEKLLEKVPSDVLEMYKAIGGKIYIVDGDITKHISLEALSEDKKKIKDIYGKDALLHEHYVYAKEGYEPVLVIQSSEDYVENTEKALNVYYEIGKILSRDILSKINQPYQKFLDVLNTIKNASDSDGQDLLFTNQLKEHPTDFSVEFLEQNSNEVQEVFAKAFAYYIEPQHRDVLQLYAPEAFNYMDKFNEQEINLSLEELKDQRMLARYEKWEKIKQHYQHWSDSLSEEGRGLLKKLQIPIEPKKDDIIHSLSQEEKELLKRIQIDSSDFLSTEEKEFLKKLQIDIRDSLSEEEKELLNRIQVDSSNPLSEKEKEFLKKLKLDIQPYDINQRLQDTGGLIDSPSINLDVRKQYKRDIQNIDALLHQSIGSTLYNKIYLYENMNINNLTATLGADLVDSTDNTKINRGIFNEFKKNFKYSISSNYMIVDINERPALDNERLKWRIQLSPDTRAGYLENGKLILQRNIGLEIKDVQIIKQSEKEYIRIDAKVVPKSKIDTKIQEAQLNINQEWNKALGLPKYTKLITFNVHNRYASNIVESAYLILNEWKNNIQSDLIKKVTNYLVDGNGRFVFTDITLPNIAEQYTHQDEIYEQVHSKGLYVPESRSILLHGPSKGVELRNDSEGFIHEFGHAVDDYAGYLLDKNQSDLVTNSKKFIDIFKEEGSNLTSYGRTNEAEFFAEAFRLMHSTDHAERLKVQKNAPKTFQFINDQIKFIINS
Procedure, shortened: (§2)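 Preincubated with peptide from 1 nM to 10 μM for 30 min at room temperature. CyPet–YPet substrate (LF consensus sequence with (GGS)6 linkers) then added to a final 10 nM. FRET read every 2 min for 3 h with excitation at 405 nm and emission ratio It/I0 at 535 nm. Initial velocities fitted to log(inhibitor)–response with variable Hill slope. Run in triplicate.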

[2] = target: T1, Lethal factor (Bacillus anthracis); experiment: Inhibition of Bacillus anthracis lethal factor protease up to 10 uM preincubated for 30 mins prior to addition of substrate containing fluorescent proteins CyPet and YPet measured every 2 mins for 3 hrs by FRET assay; procedure, shortened: as §2
[3] = target: T2, Lethal factor (Bacillus anthracis, UniProt P15917); experiment: as §1; procedure, shortened: as §2
T2 sequence (P15917 whole entry): T1 sequence (whole entry)

[4] = tested on: HeLa; experiment: Cytotoxicity against human HeLa cells up to 100 uM after 48 hrs by MTT assay; type: cell-based
Procedure, shortened: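 HeLa cells grown in DMEM with 10% FBS, penicillin and streptomycin at 37° C, 5% CO2. About 3 × 10^3 cells per well were seeded for 24 h, washed with PBS, then exposed to peptides in DMEM/10% FBS for 48 h at 37° C. MTT was added for 2 h and formazan dissolved in DMSO. Absorbance read at 595 nm with 670 nm background subtracted.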

[5] = target: T2, Lethal factor

Structure (SMILES)	inhibition [1]	further results
C[C@@H](O)[C@@H]1NC(=O)[C@@H]2CSSC[C@H](NC(=O)[C@H](Cc3c[nH]c4ccccc34)NC(=O)[C@H](CCCNC(=N)N)NC(=O)[C@H](CCCNC(=N)N)NC1=O)C(=O)N[C@@H](CCCNC(=N)N)C(=O)N[C@H]1CSSC[C@H](NC(=O)[C@H](CCCNC(=N)N)NC(=O)[C@@H]3CSSC[C@H](NC(=O)[C@H](Cc4c[nH]c5ccccc45)NC1=O)C(=O)N[C@@H](CCCNC(=N)N)C(=O)N[C@@H](CCCNC(=N)N)C(=O)N[C@@H](CCCNC(=N)N)C(=O)N[C@@H](Cc1c[nH]c4ccccc14)C(=O)N3)C(=O)N[C@@H](Cc1c[nH]c3ccccc13)C(=O)N2 (cyclo(CRCWCRRRWCRCWCTRRW); disulfide 1-14, 3-12, 5-10)	Dose-dependent effect	
CC[C@H](C)[C@@H]1NC(=O)[C@H](CS)NC(=O)[C@H](CCCNC(=N)N)NC(=O)[C@H](CS)NC(=O)[C@H](C(C)C)NC(=O)CNC(=O)[C@H](CCCNC(=N)N)NC(=O)[C@H](CCCNC(=N)N)NC(=O)[C@H](CS)NC(=O)[C@H](CC(C)C)NC(=O)[C@H](CS)NC(=O)[C@H](CCCNC(=N)N)NC(=O)[C@H](CS)NC(=O)[C@H](Cc2ccccc2)NC(=O)CNC(=O)[C@H](CCCNC(=N)N)NC(=O)[C@H]([C@@H](C)O)NC(=O)[C@H](CS)NC1=O (cyclo(CICTRGFCRCLCRRGVCR))		inhibition [2]: inactive
C[C@@H](O)[C@@H]1NC(=O)[C@@H]2CSSC[C@H](NC(=O)[C@H](Cc3ccccc3)NC(=O)CNC(=O)[C@H](CCCNC(=N)N)NC1=O)C(=O)N[C@@H](CCCNC(=N)N)C(=O)N[C@H]1CSSC[C@H](NC(=O)[C@H](CCCNC(=N)N)NC(=O)[C@@H]3CSSC[C@H](NC(=O)[C@H](Cc4c[nH]c5ccccc45)NC1=O)C(=O)N[C@@H](CCCNC(=N)N)C(=O)N[C@@H](CCCNC(=N)N)C(=O)N[C@@H](CCCNC(=N)N)C(=O)N[C@@H](Cc1c[nH]c4ccccc14)C(=O)N3)C(=O)N[C@@H](Cc1c[nH]c3ccccc13)C(=O)N2 (cyclo(CRCWCRRRWCRCWCTRGF); disulfide 1-14, 3-12, 5-10)	Dose-dependent effect	
CC[C@H](C)[C@@H]1NC(=O)[C@@H]2CSSC[C@H](NC(=O)[C@H](CCCNC(=N)N)NC(=O)[C@@H]3CSSC[C@H](NC1=O)C(=O)N[C@@H]([C@@H](C)O)C(=O)N[C@@H](CCCNC(=N)N)C(=O)NCC(=O)N[C@@H](Cc1ccccc1)C(=O)N3)C(=O)N[C@@H](CC(C)C)C(=O)N[C@H]1CSSC[C@H](NC(=O)[C@H](Cc3c[nH]c4ccccc34)NC(=O)CNC(=O)[C@H](CCCNC(=N)N)NC(=O)[C@H](CCCNC(=N)N)NC1=O)C(=O)N[C@@H](CCCNC(=N)N)C(=O)N2 (cyclo(CICTRGFCRCLCRRGWCR); disulfide 1-10, 3-8, 12-17)	Dose-dependent effect	
CC[C@H](C)[C@@H]1NC(=O)[C@@H]2CSSC[C@H](NC(=O)[C@H](CCCNC(=N)N)NC(=O)[C@@H]3CSSC[C@H](NC1=O)C(=O)N[C@@H]([C@@H](C)O)C(=O)N[C@@H](CCC(=O)O)C(=O)NCC(=O)N[C@@H](Cc1ccccc1)C(=O)N3)C(=O)N[C@@H](CC(C)C)C(=O)N[C@H]1CSSC[C@H](NC(=O)[C@H](C(C)C)NC(=O)CNC(=O)[C@H](CCCNC(=N)N)NC(=O)[C@H](CCCNC(=N)N)NC1=O)C(=O)N[C@@H](CCCNC(=N)N)C(=O)N2 (cyclo(CICTEGFCRCLCRRGVCR); disulfide 1-10, 3-8, 12-17)	Dose-dependent effect	pIC50 [3]: 5.46
CC[C@H](C)[C@@H]1NC(=O)[C@@H]2CSSC[C@H](NC(=O)[C@H](CCCNC(=N)N)NC(=O)[C@@H]3CSSC[C@H](NC1=O)C(=O)N[C@@H]([C@@H](C)O)C(=O)N[C@@H](CCCNC(=N)N)C(=O)NCC(=O)N[C@@H](Cc1ccccc1)C(=O)N3)C(=O)N[C@@H](CC(C)C)C(=O)N[C@H]1CSSC[C@H](NC(=O)[C@H](Cc3c[nH]c4ccccc34)NC(=O)[C@H](CCCNC(=N)N)NC(=O)[C@H](CCCNC(=N)N)NC(=O)[C@H](CCCNC(=N)N)NC1=O)C(=O)N[C@@H](CCCNC(=N)N)C(=O)N2 (cyclo(CICTRGFCRCLCRRRWCR); disulfide 1-10, 3-8, 12-17)	Dose-dependent effect	
CC[C@H](C)[C@@H]1NC(=O)[C@@H]2CSSC[C@H](NC(=O)[C@H](CC(=O)O)NC(=O)[C@@H]3CSSC[C@H](NC1=O)C(=O)N[C@@H]([C@@H](C)O)C(=O)N[C@@H](CCCNC(=N)N)C(=O)NCC(=O)N[C@@H](Cc1ccccc1)C(=O)N3)C(=O)N[C@@H](CC(C)C)C(=O)N[C@H]1CSSC[C@H](NC(=O)[C@H](C(C)C)NC(=O)CNC(=O)[C@H](CCCNC(=N)N)NC(=O)[C@H](CCCNC(=N)N)NC1=O)C(=O)N[C@@H](CCCNC(=N)N)C(=O)N2 (cyclo(CDCLCRRGVCRCICTRGF); disulfide 1-14, 3-12, 5-10)	Dose-dependent effect	
C[C@@H](O)[C@@H]1NC(=O)[C@@H]2CSSC[C@H](NC(=O)[C@H](Cc3c[nH]c4ccccc34)NC(=O)CNC(=O)[C@H](CCCNC(=N)N)NC1=O)C(=O)N[C@@H](CCCNC(=N)N)C(=O)N[C@H]1CSSC[C@H](NC(=O)[C@H](CCCNC(=N)N)NC(=O)[C@@H]3CSSC[C@H](NC(=O)[C@H](Cc4c[nH]c5ccccc45)NC1=O)C(=O)N[C@@H](CCCNC(=N)N)C(=O)N[C@@H](CCCNC(=N)N)C(=O)N[C@@H](CCCNC(=N)N)C(=O)N[C@@H](Cc1c[nH]c4ccccc14)C(=O)N3)C(=O)N[C@@H](Cc1c[nH]c3ccccc13)C(=O)N2 (cyclo(CRCWCRRRWCRCWCTRGW); disulfide 1-14, 3-12, 5-10)	Dose-dependent effect	
CC[C@H](C)[C@@H]1NC(=O)[C@@H]2CSSC[C@H](NC(=O)[C@H](CCCNC(=N)N)NC(=O)[C@@H]3CSSC[C@H](NC1=O)C(=O)N[C@@H]([C@@H](C)O)C(=O)N[C@@H](CCCNC(=N)N)C(=O)NCC(=O)N[C@@H](Cc1ccccc1)C(=O)N3)C(=O)N[C@@H](Cc1c[nH]c3ccccc13)C(=O)N[C@H]1CSSC[C@H](NC(=O)[C@H](Cc3c[nH]c4ccccc34)NC(=O)[C@H](CCCNC(=N)N)NC(=O)[C@H](CCCNC(=N)N)NC(=O)[C@H](CCCNC(=N)N)NC1=O)C(=O)N[C@@H](CCCNC(=N)N)C(=O)N2 (cyclo(CICTRGFCRCWCRRRWCR); disulfide 1-10, 3-8, 12-17)	Dose-dependent effect	
CC(C)C[C@@H]1NC(=O)[C@@H]2CSSC[C@H](NC(=O)[C@H](CCCNC(=N)N)NC(=O)[C@@H]3CSSC[C@H](NC1=O)C(=O)N[C@@H](CCCNC(=N)N)C(=O)N[C@@H](CCCNC(=N)N)C(=O)NCC(=O)N[C@@H](C(C)C)C(=O)N3)C(=O)N[C@@H](Cc1c[nH]c3ccccc13)C(=O)N[C@H]1CSSC[C@H](NC(=O)[C@H](Cc3ccccc3)NC(=O)CNC(=O)[C@H](CCCNC(=N)N)NC(=O)[C@H]([C@@H](C)O)NC1=O)C(=O)N[C@@H](CCCNC(=N)N)C(=O)N2 (cyclo(CLCRRGVCRCWCTRGFCR); disulfide 1-10, 3-8, 12-17)	Dose-dependent effect	pIC50 [3]: 6.69
N=C(N)NCCC[C@@H]1NC(=O)[C@H](CCCNC(=N)N)NC(=O)[C@@H]2CSSC[C@H](NC(=O)[C@H](Cc3c[nH]c4ccccc34)NC(=O)[C@H](CCCNC(=N)N)NC1=O)C(=O)N[C@@H](CCCNC(=N)N)C(=O)N[C@H]1CSSC[C@H](NC(=O)[C@H](CCCNC(=N)N)NC(=O)[C@@H]3CSSC[C@H](NC(=O)[C@H](Cc4c[nH]c5ccccc45)NC1=O)C(=O)N[C@@H](CCCNC(=N)N)C(=O)N[C@@H](CCCNC(=N)N)C(=O)N[C@@H](CCCNC(=N)N)C(=O)N[C@@H](Cc1c[nH]c4ccccc14)C(=O)N3)C(=O)N[C@@H](Cc1c[nH]c3ccccc13)C(=O)N2 (cyclo(CRCWCRRRWCRCWCRRRW); disulfide 1-14, 3-12, 5-10)	Dose-dependent effect	Activity [4]: Non-Toxic; pIC50 [5]: 6.60
